In assay [1] the test system is Shigella dysenteriae. Nature of the assay: Antibacterial activity against Shigella dysenteriae after 24 hrs by two-fold serial dilution assay. It is filed as functional.
Assay [2] concerns Aspergillus flavus. Nature of the assay: Antifungal activity against Aspergillus flavus after 24 hrs by two-fold serial dilution assay. It is filed as functional. The essentials:
(§1)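 Twofold serial broth dilution following NCCLS guidance, with Chloromycin, Norfloxacin and Fluconazole as positive controls. MIC in μM is the lowest concentration giving complete inhibition of visible bacterial or fungal growth.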

The subject of assay [3] is Staphylococcus aureus. Nature of the assay: Antibacterial activity against methicillin-resistant Staphylococcus aureus N315 after 24 hrs by two-fold serial dilution assay. It is filed as functional.
Assay [4] has as its system Proteus vulgaris. Nature of the assay: Antibacterial activity against Bacillus proteus ATCC 13315 after 24 hrs by two-fold serial dilution assay. The assay is classed as functional. The essentials:
as §1

Assay [5] deals with Micrococcus luteus. As to the kind of experiment: Antibacterial activity against Micrococcus luteus ATCC 4698 after 24 hrs by two-fold serial dilution assay. The assay is classed as functional, NCTC 2665. The essentials:
as §1

For assay [6], the system named is Staphylococcus aureus. Nature of the assay: Antibacterial activity against Staphylococcus aureus ATCC 25923 after 24 hrs by two-fold serial dilution assay. The assay is classed as functional. An outline of the steps:
as §1

In assay [7] the test system is Pseudomonas aeruginosa. Nature of the assay: Antibacterial activity against Pseudomonas aeruginosa after 24 hrs by two-fold serial dilution assay. The assay is classed as functional. The essentials:
as §1

In assay [8] the test system is Candida albicans. Nature of the assay: Antifungal activity against Candida albicans ATCC 76615 after 24 hrs by two-fold serial dilution assay. The assay is classed as functional. The essentials: as §1
Assay [9] relates to Bacillus subtilis. As to the kind of experiment: Antibacterial activity against Bacillus subtilis after 24 hrs by two-fold serial dilution assay. The assay is classed as functional. An outline of the steps:
as §1

Assay [10] has as its system Cyberlindnera jadinii. As to the kind of experiment: Antifungal activity against Candida utilis after 24 hrs by two-fold serial dilution assay. It is filed as functional. The essentials:
as §1

For assay [11], the system named is Saccharomyces cerevisiae. As to the kind of experiment: Antifungal activity against Saccharomyces cerevisiae after 24 hrs by two-fold serial dilution assay. The assay is classed as functional. The essentials:
as §1

Assay [12] deals with Pichia norvegensis. Nature of the assay: Antifungal activity against Candida mycoderma after 24 hrs by two-fold serial dilution assay. The assay is classed as functional. An outline of the steps:
as §1

Assay [13] has as its system Escherichia coli. Nature of the assay: Antibacterial activity against Escherichia coli DH52 after 24 hrs by two-fold serial dilution assay. It is filed as functional. The essentials: as §1
The test system of assay [14] is Salmonella typhi. As to the kind of experiment: Antibacterial activity against Bacillus typhi after 24 hrs by two-fold serial dilution assay. The assay is classed as functional, Salmonella enterica subsp. enterica serovar Typhi.
Assay [15] deals with Escherichia coli. Nature of the assay: Antibacterial activity against Escherichia coli JM109 after 24 hrs by two-fold serial dilution assay. The assay is classed as functional. The essentials: as §1
Setting [16] is: Shigella dysenteriae, 24 h, read-out: MIC.
Setting [17] is: Aspergillus flavus, 24 h, read-out: MIC.
Where [18] appears, read: Staphylococcus aureus, N315, 24 h, read-out: MIC.
The mark [19] stands for this setting: Proteus vulgaris, ATCC 13315, 24 h, read-out: MIC.
Where [20] appears, read: Micrococcus luteus, NCTC 2665, 24 h, read-out: MIC.
Where [21] appears, read: Staphylococcus aureus, ATCC 25923, 24 h, read-out: MIC.
Setting [22] is: Pseudomonas aeruginosa, 24 h, read-out: MIC.
The mark [23] stands for this setting: Candida albicans, ATCC 76615, 24 h, read-out: MIC.
Where [24] appears, read: Bacillus subtilis, 24 h, read-out: MIC.
Where [25] appears, read: Williopsis jadinii, 24 h, read-out: MIC.
[26] abbreviates: Saccharomyces cerevisiae, 24 h, read-out: MIC.
The mark [27] stands for this setting: Pichia norvegensis, 24 h, read-out: MIC.
[28] abbreviates: Escherichia coli, DH52, 24 h, read-out: MIC.
Where [29] appears, read: Salmonella enterica, 24 h, read-out: MIC.
Setting [30] is: Escherichia coli, JM109, 24 h, read-out: MIC.

Converted amounts (≈) assume the structure as drawn.

Regarding `COc1cc(-c2nc3cc(Cl)ccc3[nH]2)c2c(c1O)CN1CCc3cc4c(cc3C1C2)OCO4` (stereo not given), the minimal inhibitory concentration (MIC) in assay [1] (setting [16]) is 1080 µM (≈ 512 µg/mL); in assay [2] (setting [17]), 1080 µM (≈ 512 µg/mL); in assay [3] (setting [18]) it was 1080 µM (≈ 512 µg/mL); in assay [4] (setting [19]), 896 µM (≈ 427 µg/mL); in assay [5] (setting [20]), 896 µM (≈ 427 µg/mL); in [6] (setting [21]) it was 1080 µM (≈ 512 µg/mL). Besides, the minimum inhibitory concentration (MIC) in assay [7] (setting [22]) worked out at 359 µM (≈ 171 µg/mL); in assay [8] (setting [23]) it was 896 µM (≈ 427 µg/mL); in [9] (setting [24]), 717 µM (≈ 341 µg/mL); in assay [10] (setting [25]), 717 µM (≈ 341 µg/mL); in [11] (setting [26]), 896 µM (≈ 427 µg/mL); in assay [12] (setting [27]), 896 µM (≈ 427 µg/mL). Moreover, the minimum inhibitory concentration (MIC) was determined as 896 µM (≈ 427 µg/mL) in assay [13] (setting [28]), 448 µM (≈ 213 µg/mL) in assay [14] (setting [29]) and 896 µM (≈ 427 µg/mL) in [15] (setting [30]).

With `CCCn1c(-c2cc(OC)c(O)c3c2CC2c4cc5c(cc4CCN2C3)OCO5)nc2ccccc21` (stereo not given), the minimal inhibitory concentration (MIC) in [1] (setting [16]) was 265 µM (≈ 128 µg/mL); in assay [2] (setting [17]) it was 66.2 µM (≈ 32 µg/mL); in assay [3] (setting [18]) it was 55.2 µM (≈ 26.7 µg/mL); in assay [4] (setting [19]), 22.1 µM (≈ 10.7 µg/mL); in assay [5] (setting [20]) it was 110 µM (≈ 53.3 µg/mL); in [6] (setting [21]), 44.1 µM (≈ 21.3 µg/mL). Besides, the MIC worked out at 66.2 µM (≈ 32 µg/mL) in [7] (setting [22]); 22.1 µM (≈ 10.7 µg/mL) in assay [8] (setting [23]); 110 µM (≈ 53.3 µg/mL) in assay [9] (setting [24]); 27.6 µM (≈ 13.3 µg/mL) in assay [10] (setting [25]); 132 µM (≈ 64 µg/mL) in [11] (setting [26]); 13.8 µM (≈ 6.67 µg/mL) in [12] (setting [27]). Besides, the MIC in [13] (setting [28]) came to 110 µM (≈ 53.3 µg/mL); in assay [14] (setting [29]), 27.6 µM (≈ 13.3 µg/mL); in [15] (setting [30]), 110 µM (≈ 53.3 µg/mL).

Regarding `CCCCCCCCCCCCn1c(-c2cc(OC)c(O)c3c2CC2c4cc5c(cc4CCN2C3)OCO5)nc2ccccc21` (stereo not given), the minimal inhibitory concentration (MIC) in [1] (setting [16]) was 175 µM (≈ 107 µg/mL); in assay [2] (setting [17]), 43.8 µM (≈ 26.7 µg/mL); in assay [3] (setting [18]), 175 µM (≈ 107 µg/mL); in assay [4] (setting [19]) it was 5.5 µM (≈ 3.35 µg/mL); in assay [5] (setting [20]), 105 µM (≈ 64 µg/mL); in [6] (setting [21]), 26.2 µM (≈ 16 µg/mL). Moreover, the MIC was 17.5 µM (≈ 10.7 µg/mL) in assay [7] (setting [22]); 5.5 µM (≈ 3.35 µg/mL) in assay [8] (setting [23]); 35 µM (≈ 21.3 µg/mL) in [9] (setting [24]); 17.5 µM (≈ 10.7 µg/mL) in [10] (setting [25]); 70 µM (≈ 42.7 µg/mL) in [11] (setting [26]); 3.3 µM (≈ 2.01 µg/mL) in assay [12] (setting [27]). For the same compound, the minimal inhibitory concentration (MIC) in [13] (setting [28]) was 87.5 µM (≈ 53.4 µg/mL); in [14] (setting [29]) it was 8.7 µM (≈ 5.31 µg/mL); in assay [15] (setting [30]), 26.2 µM (≈ 16 µg/mL).

Regarding `COc1cc(-c2nc3ccccc3[nH]2)c2c(c1O)CN1CCc3cc4c(cc3C1C2)OCO4` (stereo not given), the MIC in assay [1] (setting [16]) turned out to be 96.7 µM (≈ 42.7 µg/mL); in assay [2] (setting [17]), 72.5 µM (≈ 32 µg/mL); in [3] (setting [18]) it was 121 µM (≈ 53.3 µg/mL); in [4] (setting [19]) it was 242 µM (≈ 107 µg/mL); in assay [5] (setting [20]), 242 µM (≈ 107 µg/mL); in assay [6] (setting [21]), 580 µM (≈ 256 µg/mL). The MIC in assay [7] (setting [22]) stood at 145 µM (≈ 64 µg/mL); in assay [8] (setting [23]), 483 µM (≈ 213 µg/mL); in assay [9] (setting [24]), 48.3 µM (≈ 21.3 µg/mL); in assay [10] (setting [25]), 242 µM (≈ 107 µg/mL); in assay [11] (setting [26]) it was 48.3 µM (≈ 21.3 µg/mL); in assay [12] (setting [27]), 60.4 µM (≈ 26.7 µg/mL). Also, the minimal inhibitory concentration (MIC) was 96.7 µM (≈ 42.7 µg/mL) in assay [13] (setting [28]), 48.3 µM (≈ 21.3 µg/mL) in assay [14] (setting [29]) and 60.4 µM (≈ 26.7 µg/mL) in [15] (setting [30]).

As to `COc1cc(C=O)c2c(c1O)CN1CCc3cc4c(cc3C1C2)OCO4` (stereo not given), the MIC in assay [1] (setting [16]) was found to be 121 µM (≈ 42.7 µg/mL); in assay [2] (setting [17]), 151 µM (≈ 53.3 µg/mL); in assay [3] (setting [18]), 302 µM (≈ 107 µg/mL); in assay [4] (setting [19]) it was 483 µM (≈ 171 µg/mL); in assay [5] (setting [20]) it was 302 µM (≈ 107 µg/mL); in assay [6] (setting [21]) it was 724 µM (≈ 256 µg/mL). Moreover, the minimum inhibitory concentration (MIC) is 302 µM (≈ 107 µg/mL) in [7] (setting [22]); 151 µM (≈ 53.3 µg/mL) in assay [8] (setting [23]); 483 µM (≈ 171 µg/mL) in [9] (setting [24]); 302 µM (≈ 107 µg/mL) in assay [10] (setting [25]); 362 µM (≈ 128 µg/mL) in assay [11] (setting [26]); 242 µM (≈ 85.3 µg/mL) in assay [12] (setting [27]). For the same compound, the figures for the minimum inhibitory concentration (MIC) in [13] (setting [28]), in assay [14] (setting [29]) and in assay [15] (setting [30]) were 242 µM (≈ 85.3 µg/mL), 302 µM (≈ 107 µg/mL) and 242 µM (≈ 85.3 µg/mL), respectively.

Take `COc1cc(-c2nc3ccccc3n2Cc2ccc(Cl)cc2Cl)c2c(c1O)CN1CCc3cc4c(cc3C1C2)OCO4` (stereo not given): the minimal inhibitory concentration (MIC) in assay [1] (setting [16]) worked out at 71.1 µM (≈ 42.7 µg/mL); in assay [2] (setting [17]), 71.1 µM (≈ 42.7 µg/mL); in [3] (setting [18]) it was 53.3 µM (≈ 32 µg/mL); in assay [4] (setting [19]) it was 17.7 µM (≈ 10.6 µg/mL); in assay [5] (setting [20]) it was 44.4 µM (≈ 26.7 µg/mL); in assay [6] (setting [21]), 22.2 µM (≈ 13.3 µg/mL). The minimum inhibitory concentration (MIC) in assay [7] (setting [22]) came to 88.8 µM (≈ 53.3 µg/mL); in assay [8] (setting [23]), 22.2 µM (≈ 13.3 µg/mL); in assay [9] (setting [24]) it was 11.1 µM (≈ 6.67 µg/mL); in assay [10] (setting [25]), 22.2 µM (≈ 13.3 µg/mL); in [11] (setting [26]), 26.6 µM (≈ 16 µg/mL); in [12] (setting [27]) it was 13.3 µM (≈ 7.99 µg/mL). Besides, the MIC is 107 µM (≈ 64 µg/mL) in assay [13] (setting [28]), 22.2 µM (≈ 13.3 µg/mL) in [14] (setting [29]) and 35.5 µM (≈ 21.3 µg/mL) in [15] (setting [30]).

Consider `COc1cc(-c2nc3ccccc3n2Cc2ccc(Cl)cc2)c2c(c1O)CN1CCc3cc4c(cc3C1C2)OCO4` (stereo not given), for which the MIC in [1] amounted to 18.9 µM (≈ 10.7 µg/mL); in assay [2], 14.1 µM (≈ 7.98 µg/mL); in assay [3], 18.9 µM (≈ 10.7 µg/mL); in assay [4] it was 11.8 µM (≈ 6.68 µg/mL); in assay [5], 28.3 µM (≈ 16 µg/mL); in [6], 9.4 µM (≈ 5.32 µg/mL). Besides, the MIC in [7] stood at 23.6 µM (≈ 13.4 µg/mL); in [8], 23.6 µM (≈ 13.4 µg/mL); in [9] it was 11.8 µM (≈ 6.68 µg/mL); in assay [10], 11.8 µM (≈ 6.68 µg/mL); in assay [11], 14.1 µM (≈ 7.98 µg/mL); in assay [12], 14.1 µM (≈ 7.98 µg/mL). Besides, the figures for the minimal inhibitory concentration (MIC) in [13], in assay [14] and in assay [15] were 56.5 µM (≈ 32 µg/mL), 9.4 µM (≈ 5.32 µg/mL) and 37.7 µM (≈ 21.3 µg/mL), respectively.

The term MIC denotes the least concentration at which growth counts as inhibited.
